# Measured values collected from several papers.
# Protocols differ between the studies behind these lines.
# Target: Ephrin type-A receptor 2 (EPHA2, Homo sapiens, UniProt P29317)
Structure (SMILES),read-out,action,technique,tested at,measurement,value
N#Cc1ccc(NC(=O)Nc2ccccc2)cc1,cell-free assay,,competition with immobilised ligand,25 µM,remaining binding,100%
Cc1ccc(NC(=O)c2ccnc(C(F)(F)F)c2)cc1-c1cc(OCCO)nc(N2CCOCC2)c1,binding,,competition with immobilised ligand,1 µM,remaining binding,63%
C#Cc1cnc(Nc2ccnc(CO)c2)nc1Nc1ccccc1S(C)(=O)=NC#N (stereo not shown),cell-free assay,,,1 µM,remaining signal,70%
C=CC(=O)N1CCC([C@@H]2CCNc3c(C(N)=O)c(-c4ccc(Oc5ccccc5)cc4)nn32)CC1,cell-free assay,,,1 µM,inhibition,10%
Cc1cc(O)c(-c2ccc([C@@H](C)CN(C)C)cc2)c2c1[nH]c(=O)c1sccc12,cell-free assay,inhibitor,,0.1 µM,inhibition,-2.28%
CCCCC(=O)Nc1ccc(-c2ccc3ncn(CCC)c(=O)c3c2)cn1,binding,,competition with immobilised ligand,0.5 µM,remaining binding,100%
COc1ccc2[nH]c3c4[nH]c5ccc(OC)cc5c4c4c(c3c2c1)C(=O)NC4=O,binding,,competition with immobilised ligand,1 µM,remaining binding,85%
C=CC(=O)N1CCC[C@@H](n2nc(-c3ccc(Oc4ccccc4)cc3)c3c(N)ncnc32)C1,enzyme activity,inhibitor,,1 µM,inhibition,4%
COc1ccc2oc(-c3ccc4nc(N)oc4c3)c/c(=N\c3ccccc3NC(=O)CCN)c2c1,binding,,,1 µM,remaining binding,99%
C1=C/COCc2cc(ccc2OCCN2CCCC2)Nc2nccc(n2)-c2cccc(c2)COC/1,binding,,,0.1 µM,remaining binding,100%
